This is an account of results in ChEMBL document CHEMBL1156901, “Novel matrix metalloproteinase inhibitors derived from quinoxalinone scaffold (Part I)” (Bioorg Med Chem, 2010).

For test [1], the target named is 72 kDa type IV collagenase (Homo sapiens, UniProt P08253). The test can be described thus: Inhibition of MMP2. In a few lines: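 Gelatinase A (MMP-2) with succinylated gelatin substrate and inhibitor in 50 mM sodium borate, pH 8.5, incubated 30 min at 37 °C. 0.03% trinitrobenzenesulfonic acid then added for a further 20 min. Absorbance read at 450 nm.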
Chain of 72 kDa type IV collagenase (P08253 whole entry): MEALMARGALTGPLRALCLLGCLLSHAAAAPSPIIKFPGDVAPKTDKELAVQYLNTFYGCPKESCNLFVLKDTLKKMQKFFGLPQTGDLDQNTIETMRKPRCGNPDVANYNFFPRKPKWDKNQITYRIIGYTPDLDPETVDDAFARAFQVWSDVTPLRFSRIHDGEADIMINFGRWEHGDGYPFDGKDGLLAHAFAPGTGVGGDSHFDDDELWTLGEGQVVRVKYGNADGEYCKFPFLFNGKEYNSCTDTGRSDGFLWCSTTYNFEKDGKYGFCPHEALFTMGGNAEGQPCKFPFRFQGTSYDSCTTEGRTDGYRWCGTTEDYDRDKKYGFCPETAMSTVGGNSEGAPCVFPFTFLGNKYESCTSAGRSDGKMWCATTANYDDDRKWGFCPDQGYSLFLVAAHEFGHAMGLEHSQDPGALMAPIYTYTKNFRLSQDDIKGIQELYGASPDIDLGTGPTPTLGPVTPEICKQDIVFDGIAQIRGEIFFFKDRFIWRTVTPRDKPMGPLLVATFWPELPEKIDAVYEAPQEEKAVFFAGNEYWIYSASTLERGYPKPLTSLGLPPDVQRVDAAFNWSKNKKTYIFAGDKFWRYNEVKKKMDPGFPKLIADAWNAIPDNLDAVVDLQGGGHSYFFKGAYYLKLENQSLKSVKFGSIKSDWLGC
Test [2] has as its target Aminopeptidase N (Sus scrofa) (UniProt P15145). Description: Inhibition of APN assessed as substrate hydrolysis by UV/vis spectrophotometer.
A further test concerns HL-60. Description: Antiproliferative activity against human HL60 cells after 48 hrs by MTT assay. The class given is functional, cell-based. An outline of the steps:
(§1)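 RPMI1640 with 10% FBS, 37 °C, 5% CO2. Cells seeded at 10,000 per well and grown 4 h in complete medium. Compound added at 1600, 800, 400, 200 or 100 µg/ml for 48 h. 0.5% MTT then added for 4 h, formazan dissolved in DMSO over 15 min, OD read at 570 nm. IC50 taken as concentration giving 50% growth inhibition.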

Another test relates to K562. The test can be described thus: Antiproliferative activity against human K562 cells after 48 hrs by MTT assay. The class given is functional, cell-based. An outline of the steps: as §1
(In general: Tetrazolium dyes change colour on reduction, which living cells bring about.)

In another test the test system is SK-OV-3. The test can be described thus: Antiproliferative activity against human SKOV3 cells after 48 hrs by MTT assay. The class given is functional, cell-based. As to conditions: SK-OV-3, 48 h. In a few lines: as §1

Activity calls are given as the source filed them. The calls are words filed in the database; no cut-off is given here.

Chain of Aminopeptidase N (Sus scrofa) (P15145 whole entry, looked up): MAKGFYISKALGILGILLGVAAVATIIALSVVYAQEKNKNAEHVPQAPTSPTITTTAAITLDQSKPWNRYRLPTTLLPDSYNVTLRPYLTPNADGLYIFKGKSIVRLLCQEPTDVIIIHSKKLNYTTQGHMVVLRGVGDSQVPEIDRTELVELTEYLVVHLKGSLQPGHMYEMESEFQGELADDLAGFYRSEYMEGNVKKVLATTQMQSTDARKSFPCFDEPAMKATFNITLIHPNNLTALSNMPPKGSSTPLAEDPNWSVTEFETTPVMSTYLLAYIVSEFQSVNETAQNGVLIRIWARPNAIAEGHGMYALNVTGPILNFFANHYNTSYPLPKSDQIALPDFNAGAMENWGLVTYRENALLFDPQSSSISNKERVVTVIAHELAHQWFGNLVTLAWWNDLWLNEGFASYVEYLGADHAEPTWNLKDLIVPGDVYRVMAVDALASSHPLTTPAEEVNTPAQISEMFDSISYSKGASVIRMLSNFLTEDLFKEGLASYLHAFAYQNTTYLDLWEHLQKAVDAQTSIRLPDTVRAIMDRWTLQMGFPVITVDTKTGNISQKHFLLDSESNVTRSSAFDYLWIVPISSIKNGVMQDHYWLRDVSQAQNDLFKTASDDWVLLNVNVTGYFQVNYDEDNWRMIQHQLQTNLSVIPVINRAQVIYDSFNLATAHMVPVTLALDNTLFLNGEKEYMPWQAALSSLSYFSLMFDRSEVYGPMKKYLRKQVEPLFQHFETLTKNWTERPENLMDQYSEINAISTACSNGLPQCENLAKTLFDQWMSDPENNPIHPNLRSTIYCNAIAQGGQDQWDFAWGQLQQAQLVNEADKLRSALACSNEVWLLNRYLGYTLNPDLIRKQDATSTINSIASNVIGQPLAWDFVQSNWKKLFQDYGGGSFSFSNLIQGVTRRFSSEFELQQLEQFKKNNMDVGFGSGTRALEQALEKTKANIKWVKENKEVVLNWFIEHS

Regarding `Cc1cccc(NC(=O)[C@H](Cc2ccccc2)NC(=O)Cn2c(=O)c(C)nc3ccccc32)c1`, the IC50 (in general, the concentration at which inhibition is half-maximal) in test [1] is 6460 µM; in test [2] it was “Not Active”.
For the compound `Cc1ccc(NC(=O)[C@H](Cc2ccccc2)NC(=O)Cn2c(=O)c(C)nc3ccccc32)cc1`, the IC50 in test [1] is 10.5 µM; in the test on SK-OV-3, 1980 µM; in test [2], “Not Active”. Also, the result in the test with HL-60 and with K562 was inactive.
For the compound `Cc1nc2ccccc2n(CC(=O)N[C@@H](Cc2ccccc2)C(=O)Nc2ccccc2)c1=O`, the IC50 in test [1] is 58.1 µM; in test [2], “Not Active”.
`Cc1nc2ccccc2n(CC(=O)N[C@@H](Cc2ccccc2)C(=O)Nc2ccc(Cl)c(Cl)c2)c1=O`: the IC50 was 26.2 µM in test [1], 3020 µM in the test on SK-OV-3 and “Not Active” in test [2]. In addition, the result in the test on HL-60 and in the test with K562 was inactive.
Turning to `COc1ccc(/C=C/C(=O)N2C[C@@H](NC(=O)c3cccnc3)C[C@H]2C(=O)NO)cc1OC`, the IC50 in test [1] is 5.6 µM; in the test on SK-OV-3, 210 µM; in test [2], “Not Active”.
For `CCN(CC)C(=O)[C@H](Cc1ccccc1)NC(=O)Cn1c(=O)c(C)nc2ccccc21`, the IC50 in test [1] was 105 µM; in test [2] it was “Not Active”.
On the same counts, the results for `Cc1nc2ccccc2n(CC(=O)N[C@@H](Cc2ccccc2)C(=O)Nc2ccc(F)cc2)c1=O` are 124 µM and “Not Active”.
For the compound `Cc1nc2ccccc2n(CC(=O)N[C@@H](Cc2ccccc2)C(=O)Nc2ccc(F)c(Cl)c2)c1=O`, the 50% inhibitory concentration (IC50) is 1360 µM in test [1] and “Not Active” in test [2].
Regarding `Cc1nc2ccccc2n(CC(=O)N[C@@H](Cc2ccccc2)C(=O)Nc2ccc(Cl)cc2)c1=O`, the figures for the concentration for half-maximal inhibition (IC50) in test [1] and in test [2] were 624 µM and “Not Active”, respectively.
Regarding `CCCNC(=O)[C@H](Cc1ccccc1)NC(=O)Cn1c(=O)c(C)nc2ccccc21`, the IC50 in test [1] was 56.6 µM; in test [2], “Not Active”.
`CCCCNC(=O)[C@H](Cc1ccccc1)NC(=O)Cn1c(=O)c(C)nc2ccccc21`: the IC50 in test [1] was 106 µM; in test [2], “Not Active”.
For `Cc1nc2ccccc2n(CC(=O)N[C@@H](Cc2ccccc2)C(=O)Nc2cccnc2)c1=O` the same measures were 30 µM and “Not Active”.
Consider `COC(=O)CCCNC(=O)[C@H](Cc1ccccc1)NC(=O)Cn1c(=O)c(C)nc2ccccc21`, for which the IC50 in test [1] is 2760 µM; in test [2], “Not Active”.
Regarding `Cc1nc2ccccc2n(CC(=O)N[C@@H](Cc2ccccc2)C(=O)Nc2ccc(Br)cc2)c1=O`, the IC50 in test [1] is 2000 µM; in test [2], “Not Active”.
For the compound `COC(=O)CCCCCNC(=O)[C@H](Cc1ccccc1)NC(=O)Cn1c(=O)c(C)nc2ccccc21`, the IC50 in test [1] was 11500 µM; in test [2], “Not Active”.
For `Cc1nc2ccccc2n(CC(=O)N[C@@H](Cc2ccccc2)C(=O)NC(C)C)c1=O` the same measures were 9430 µM and “Not Active”.
For `COC(=O)C(CC(C)C)NC(=O)[C@@H](Cc1ccccc1)NC(=O)Cn1c(=O)c(C)nc2ccccc21` (stereo not given in full) the same measures were 1750 µM and “Not Active”.
For `Cc1nc2ccccc2n(CC(=O)N[C@@H](Cc2ccccc2)C(=O)Nc2ccc(F)c(F)c2)c1=O` the same measures were 24.2 µM and “Not Active”.
On to `Cc1ccccc1NC(=O)[C@H](Cc1ccccc1)NC(=O)Cn1c(=O)c(C)nc2ccccc21`, for which the results for the IC50 in test [1] and in test [2] were 37.3 µM and “Not Active”, respectively.
